High-throughput results as filed in PubChem.
Hits are enriched below; roughly 2% of the tested compounds scored in any of these assays.
ARNT-TACC3 inh: ARNT/TACC3 interaction disruption | Q9Y6A5 | AlphaScreen His-ARNT PAS-B/GST-TACC3 binding, luminescence; TACC3 fragment carries E629A point mutation | inhibition, % at 9.99 µM | 0.66% of 390,000 active;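 active = mean inhibition of replicates at least 50% and at least half of replicates each reaching 50%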;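 note: 0% = complete ARNT plus TACC3 wells and 100% = ARNT alone without TACC3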
HIF activator: HIF pathway transcriptional activation | U2OS HRE-luciferase reporter, luminescence; normalized: DMSO 0%, desferrioxamine 100% | activation, % at 7.5 µM (by protocol) | 0.32% of 300,000 active;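 active = mean activation of at least 10% of the iron chelator positive control signal, with at least half of replicates also reaching 10%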
T cruzi repl: blocks replication of Trypanosoma cruzi; T. cruzi beta-gal in NIH3T3, luminescence, 90 h; inhibition, % (no concentration beside the values); 1.4% of 300,000 active; AID 1885;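 active = mean inhibition across valid replicates above about 55%, limit read from the data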;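 note: signal also drops with host cell toxicity which is not excluded here; 0% = plate median of DMSO wells and 100% = zero luminescence signal; higher percent means less beta-gal luminescence so fewer parasites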
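Incubation – ≥90 h infection period, 3 h prior cell attachment · System – NIH/3T3 fibroblasts plus reporter T. cruzi · Doses – compound pinned at 50 nL/well, DMSO · Read-out basis – percent inhibition of parasite-derived β-gal signal · Signal – luminescent β-galactosidase signal after 60 min lysis · Also added – 5000 T. cruzi trypomastigotes/well · Medium – Low-serum DMEM with 2% FBS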
AI-2 QS mod: modulates the Vibrio harveyi AI-2 quorum sensing system; Vibrio harveyi JMH597 AI-2 luminescence/OD600 ratio, 9 h; active compounds read low; strain lacks LuxN and CqsS sensors; 0 = neutral-control median; activity change, % at 7.5 µM; 0.4% of 300,000 active; in the data active = activity change below about -75%, passing the limit was not always enough;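 note: luminescence divided by OD600 gain over 9 h not by final OD600 alone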
An asterisk follows results filed as active.

What do the screens show for `Cc1cccc2cc(CN(Cc3ccc(F)cc3)Cc3nnnn3C3CCCC3)c(=O)[nH]c12`?
ARNT-TACC3 inh: -3.0; HIF activator: 0.1; T cruzi repl: 55.6*; AI-2 QS mod: 19.7

What do the screens show for `Cc1cccc(NC(=S)/N=C(\N)Nc2nc(C)c3ccc(C)cc3n2)c1`?
ARNT-TACC3 inh: -3.9; HIF activator: 1.9; T cruzi repl: 59.8*; AI-2 QS mod: 10.6

How did O=C(C[C@@H]1C=C[C@@H](NC(=O)Cc2ccccn2)[C@H](CO)O1)NCCc1ccncc1 do in these assays?
ARNT-TACC3 inh: 6.0

What do the screens show for `Cc1cccc(C)c1NC(=S)N/N=C/c1ccc(OCCC(C)C)cc1`?
ARNT-TACC3 inh: 5.7; HIF activator: 0.4; T cruzi repl: 62.6*; AI-2 QS mod: 40.1

What do the screens show for `CCOc1cc(CN2CCCC(CNC(=O)c3ccc(F)cc3)C2)ccc1OC` (centres undefined)?
ARNT-TACC3 inh: 12.6; HIF activator: 0.7; T cruzi repl: 60.6*; AI-2 QS mod: 5.5

Results for O=C(Nc1ccc(F)cc1)c1cccnc1NCCc1ccccc1 ?
ARNT-TACC3 inh: -8.5; HIF activator: -0.7; T cruzi repl: 12.2; AI-2 QS mod: 13.7

How did O=C(CS(=O)c1ccc(C(F)(F)F)cc1[N+](=O)[O-])Oc1ccccc1 (centres undefined) do in these assays?
ARNT-TACC3 inh: -16.7; HIF activator: 6.3; T cruzi repl: -11.5; AI-2 QS mod: 41.3

What do the screens show for `COc1ccc(/C=N/NC(=O)Cn2nnc3ccccc32)cc1OC`?
ARNT-TACC3 inh: 2.5; HIF activator: -0.4; T cruzi repl: -4.3; AI-2 QS mod: -91.9*

What do the screens show for `COc1ccc2sc(N(CCCN(C)C)C(=O)c3ccc(S(=O)(=O)N(C)Cc4ccccc4)cc3)nc2c1`?
ARNT-TACC3 inh: 13.9; HIF activator: 0.0; T cruzi repl: 55.2*; AI-2 QS mod: 32.1

How did COc1ccc2[nH]c3c(c2c1)CCN1C(=O)N([C@@H](C)C(=O)NC2CC2)C(=O)[C@]31C do in these assays?
ARNT-TACC3 inh: 2.0; HIF activator: -0.3; T cruzi repl: -19.6; AI-2 QS mod: 3.7

What do the screens show for `CN(C)CC(=O)N[C@H]1CC[C@@H](CCn2cc(CN(C)C)nn2)O[C@@H]1CO`?
ARNT-TACC3 inh: -36.7

How did O=C(Nc1ccc(Cl)cc1)N[C@H]1CC[C@H](CCn2cc(Cc3ccccc3)nn2)O[C@@H]1CO do in these assays?
ARNT-TACC3 inh: -1.7

What do the screens show for `O=c1oc2ccccc2c2c1C(c1ccc(Cl)cc1)Nc1ccc3ccccc3c1-2` (centres undefined)?
ARNT-TACC3 inh: -3.6; HIF activator: -1.2; T cruzi repl: 35.1; AI-2 QS mod: 20.2

What do the screens show for `O=C(Nc1ccncc1)c1ccc(Cl)c(Cl)c1`?
ARNT-TACC3 inh: -3.8; HIF activator: 0.7; T cruzi repl: 61.8*; AI-2 QS mod: -0.9

How did OCCNc1nc(Nc2ccccc2)nc2ccccc12 do in these assays?
ARNT-TACC3 inh: -21.1; HIF activator: 0.1; T cruzi repl: 41.5; AI-2 QS mod: 17.5

Results for CCc1nnc(NC(=O)c2ccc(S(=O)(=O)N3CCCc4ccccc43)cc2)o1 ?
ARNT-TACC3 inh: 24.4; HIF activator: 0.1; T cruzi repl: 59.8*; AI-2 QS mod: 13.4

How did CSc1cccc(CN2CCCC(CNC(=O)c3ccc(F)cc3)C2)c1 (centres undefined) do in these assays?
ARNT-TACC3 inh: 27.4; HIF activator: -0.2; T cruzi repl: 43.3; AI-2 QS mod: 12.7

Results for Cc1cccc(C)c1NC(=O)CSc1nnc(-c2ccco2)c(-c2ccco2)n1 ?
ARNT-TACC3 inh: 57.4*; HIF activator: -0.4; T cruzi repl: -6.0; AI-2 QS mod: 1.0

How did O=[N+]([O-])c1ccc(-c2ccc(/C=N/Nc3nc(N4CCCC4)nc(N4CCCC4)n3)o2)cc1 do in these assays?
ARNT-TACC3 inh: -11.4; HIF activator: -0.1; T cruzi repl: 42.4; AI-2 QS mod: 10.2

What do the screens show for `CCOc1cc(CNc2ccc(N(C)C)cc2)cc(Br)c1OCC(=O)NC(C)(C)C`?
ARNT-TACC3 inh: -6.6; HIF activator: 0.1; T cruzi repl: 50.0; AI-2 QS mod: 43.6

Results for COc1ccc(NC(=O)Nc2ccc3c(c2)[C@H]2C[C@H](CC(=O)N(C)C)O[C@H](CO)[C@H]2O3)cc1 ?
ARNT-TACC3 inh: 0.6

What do the screens show for `CO[C@H]1CN(C)C(=O)c2cc(NC(=O)Cc3ccccc3)ccc2OC[C@H](C)NC[C@H]1C`?
ARNT-TACC3 inh: -3.4

Results for Cc1ccc(S(=O)(=O)c2c(C)cc(C)nc2Cl)c(C)c1 ?
ARNT-TACC3 inh: -5.7; HIF activator: -0.1; T cruzi repl: 59.1*; AI-2 QS mod: 14.7

What do the screens show for `C[C@H](CO)N1C[C@H](C)[C@H](CN(C)C)Oc2ccc(NC(=O)Nc3ccc(C(F)(F)F)cc3)cc2C1=O`?
ARNT-TACC3 inh: 1.5
